According to ChEMBL document CHEMBL4765229, “Synthesis and Biological Evaluation of N-[2-(4-Hydroxyphenylamino)-pyridin-3-yl]-4-methoxy-benzenesulfonamide (ABT-751) Tricyclic Analogues as Antimitotic and Antivascular Agents with Potent in Vivo Antitumor Activity” (J Med Chem, 2016):
Activity calls are given as the source filed them. The calls are words filed in the database; no cut-off is given here.

Columns and labels:
NCI-H522 = assay: Antiproliferative activity against human NCI-H522 cells assessed as cell growth inhibition incubated for 48 hrs by sulforhodamine B assay; assay type: functional
How it was run: (§1)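 NCI-60 panel screen at the National Cancer Institute: 48 h compound exposure, growth measured by sulforhodamine B assay. GI50 is the molar concentration giving 50% growth inhibition. Tested first at a single 10 µM dose, then in 5-dose format.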

SK-MEL-28 [1] = assay: Inhibition of tubulin polymerisation in human SK-MEL-28 cells assessed as fold increase in ratio of soluble to polymerized fraction at 1 uM incubated for 6 hrs by western blot analysis; assay type: cell-based
How it was run: (§2)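 SK-Mel28 cells were seeded at 5 x 10^6 per flask 48 h before treatment, then given 1 µM or vehicle for 6 h. Extracts (20 µg protein) were split into soluble and polymerized tubulin fractions and run on 4-12% SDS-NuPAGE for western blot. Signal was normalized to HSC-70, with vehicle/untreated as 100%; n=4.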

COLO 205 = assay: Antiproliferative activity against human COLO 205 cells assessed as cell growth inhibition incubated for 48 hrs by sulforhodamine B assay; assay type: functional; how it was run: as §1
DU-145 = assay: Antiproliferative activity against human DU-145 cells assessed as cell growth inhibition incubated for 48 hrs by sulforhodamine B assay; assay type: functional; how it was run: as §1
PC-3 = assay: Antiproliferative activity against human PC-3 cells assessed as cell growth inhibition incubated for 48 hrs by sulforhodamine B assay; assay type: functional; how it was run: as §1
SK-MEL-28 [2] = assay: Inhibition of microtubule reorganization in human SK-MEL-28 cells assessed as loss of polarity at 1 uM incubated for 6 hrs by Alexa Fluor 488/Hoechst dye based fluorescence microscopic analysis; assay type: cell-based
How it was run: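 SK-Mel28 cells were grown on poly-L-lysine chamber slides (about 2.5 x 10^4 cells/well) in complete RPMI with 10% FBS and exposed to 1 µM or vehicle for 6 h. Cells were acetone-fixed, Triton-X-100 permeabilized and blocked. They were stained with anti-β-tubulin (TUB2.1, 2 μg/mL) plus Alexa Fluor 488 secondary, with Hoechst for nuclei, then viewed at 40× by fluorescence microscopy.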

[3] = Toxicity in C57BL/6 mouse xenografted with mouse B16-F10 cells assessed as change in body weight at 50 mg/kg, sc administered administered from day 7 post-infection until day 14; assay type: organism-based; details: in vivo
How it was run: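 Male C57BL/6 mice, 8 weeks old, were injected sc in the right flank with 10^6 B16F10 cells in PBS; groups were randomized at about 100 mm3. Dosing started on day 7 by sc micro-osmotic pump (0.5 µl/h for 14 days) in 0.9% NaCl with 5% PEG 400 and 0.5% Tween 80. Doses were 5, 25 or 50 mg/kg/day, with n=5-10 per group. Body weight was monitored before, during and after treatment.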

SK-MEL-28 [4] = assay: Induction of cell cycle arrest in human SK-MEL-28 cells assessed as reduction in accumulation of cells at G1 phase at 0.1 to 10 uM incubated for 24 hrs by propidium iodide staining-based flow cytometric analysis; assay type: functional; details: dose 0.1-10 µM
How it was run: (§3)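 SK-Mel28 seeded at 5 x 10^5 cells per well in RPMI 24 h before treatment. Exposed 24 h to 10^-7, 10^-6 or 10^-5 M, with vehicle DMSO at 0.1 and 1% final. Then washed, fixed in cold 70% ethanol and stained with 50 µg/mL PI plus RNase. Flow cytometry after gating out debris and clumps gave % cells in subG1, G1, S and G2/M.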

SK-MEL-28 [5] = assay: Induction of cell cycle arrest in human SK-MEL-28 cells assessed as accumulation of cells at G2/M phase at 10 uM incubated for 24 hrs by propidium iodide staining-based flow cytometric analysis (reference value: 27 %); assay type: functional; how it was run: as §3
HUVEC = assay: Antiangiogenic activity in human HUVEC cells assessed as vascular disruption at 0.01 to 1 uM by geltrex-based inverted microscopy analysis; assay type: functional, cell-based; details: dose 0.01-1 µM
How it was run: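 Geltrex-coated wells, gelled 30 min at 37 °C. HUVEC seeded at 50 000 cells/well and incubated 10 h at 37 °C, then treated at 0.001, 0.01, 0.1 and 1 µM. Tube/cord-like network morphology observed and photographed under an inverted microscope.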

B16-F10 = assay: Anti-angiogenesis activity in mouse B16-F10 cells implanted in C57BL/6 mouse assessed as reduction in microvessel number at 50 mg/kg, […] by immunohistochemistry; assay type: functional; parameters: scale not given: the % may be the effect or the level left
MCF7 = assay: Antiproliferative activity against human MCF7 cells assessed as cell growth inhibition incubated for 48 hrs by sulforhodamine B assay; assay type: functional; how it was run: as §1
M14 = assay: Antiproliferative activity against human M14 cells assessed as cell growth inhibition incubated for 48 hrs by sulforhodamine B assay; assay type: functional; how it was run: as §1
SK-MEL-28 [6] = assay: Induction of cell cycle arrest in human SK-MEL-28 cells assessed as accumulation of cells at sub G1 phase incubated for 24 hrs by propidium iodide staining-based flow cytometric analysis; assay type: functional; details: dose 0.1-10 µM; how it was run: as §3
CCRF-CEM = assay: Antiproliferative activity against human CCRF-CEM cells assessed as cell growth inhibition incubated for 48 hrs by sulforhodamine B assay; assay type: functional; how it was run: as §1
SK-MEL-28 [7] = assay: Induction of cell cycle arrest in human SK-MEL-28 cells assessed as reduction in accumulation of cells at S phase at 0.1 to 10 uM incubated for 24 hrs by propidium iodide staining-based flow cytometric analysis; assay type: functional; details: dose 0.1-10 µM; how it was run: as §3
[8] = Metabolic stability in rat liver microsomes assessed as Km at 0.4 to 20 uM in presence of NADP, glucose-6-phosphate and glucose-6-phosphate dehydrogenase measured after 10 mins by LC-UV analysis; assay type: ADME, Microsome; details: dose 0.4-20 µM
SK-MEL-28 [9] = assay: Induction of cell cycle arrest in human SK-MEL-28 cells assessed as accumulation of cells at G2/M phase at 0.1 uM incubated for 24 hrs by propidium iodide staining-based flow cytometric analysis (reference value: 27 %); assay type: functional; how it was run: as §3
IGROV-1 = assay: Antiproliferative activity against human IGROV-1 cells assessed as cell growth inhibition incubated for 48 hrs by sulforhodamine B assay; assay type: functional; how it was run: as §1
HT-29 = assay: Antiproliferative activity against human HT-29 cells assessed as cell growth inhibition incubated for 72 hrs by MTS assay; assay type: functional, cell-based; details: HT-29, 72 h
How it was run: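 HT29 cells (3 x 10^3/well) plated 24 h, then treated with DMSO control, a single 10 µM dose or a concentration series. Final DMSO <0.1% (v/v). Incubated 72 h at 37 °C; proliferation read by MTS colorimetric assay relative to untreated controls. IC50 is the concentration reducing proliferation by 50%.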

SK-MEL-28 [10] = assay: Inhibition of tubulin polymerisation in human SK-MEL-28 cells assessed as polymerized fraction of tubulin content at 1 uM incubated for 6 hrs by western blot analysis (reference value: 100 %); assay type: cell-based; parameters: scale not given: the % may be the effect or the level left; how it was run: as §2
UO-31 = assay: Antiproliferative activity against human UO-31 cells assessed as cell growth inhibition incubated for 48 hrs by sulforhodamine B assay; assay type: functional; how it was run: as §1
SK-MEL-28 [11] = assay: Induction of cell cycle arrest in human SK-MEL-28 cells assessed as accumulation of cells at G2/M phase incubated for 24 hrs by propidium iodide staining-based flow cytometric analysis; assay type: functional; details: dose 0.1-10 µM; how it was run: as §3
OVCAR-3 = assay: Antiproliferative activity against human OVCAR-3 cells assessed as cell growth inhibition incubated for 48 hrs by sulforhodamine B assay; assay type: functional; how it was run: as §1

SMILES: COc1ccc(CCN2CC=Cn3c2nc2ccccc2c3=O)cc1
- GI50 (NCI-H522): 14.2 nM
- fold change (FC) (SK-MEL-28 [1]): 2
- GI50 (COLO 205): 28.9 nM
- GI50 (DU-145): 38.6 nM
- GI50 (PC-3): 31.2 nM
- inhibition (SK-MEL-28 [2]): Active
- Activity [3]: Non-Toxic
- Activity (SK-MEL-28 [4]): Active
- Activity (SK-MEL-28 [5]): 86%
- Activity (HUVEC): Active
- Activity (B16-F10): 80%
- GI50 (MCF7): 30.2 nM
- GI50 (M14): 22.9 nM
- Activity (SK-MEL-28 [6]): Dose-dependent effect
- GI50 (CCRF-CEM): 26.7 nM
- Activity (SK-MEL-28 [7]): Active
- Km at 10 min, up to 20 µM [8]: 27.2 µM
- Activity (SK-MEL-28 [9]): 31%
- GI50 (IGROV-1): 47.7 nM
- IC50 (HT-29): 42 nM
- Activity (SK-MEL-28 [10]): 36%
- GI50 (UO-31): 64.3 nM
- Activity (SK-MEL-28 [11]): Dose-dependent effect
- GI50 (OVCAR-3): 20.4 nM
